Test results reported in ChEMBL document CHEMBL3588826, “Chimeric derivatives of functionalized amino acids and α-aminoamides: compounds with anticonvulsant activity in seizure models and inhibitory actions on central, peripheral, and cardiac isoforms of voltage-gated sodium channels” (Bioorg Med Chem, 2015).
Calls of active or inactive are those of the source. The calls are words filed in the database; no cut-off is given here.

How the values were obtained:
[1] = Behavioural toxicity in po dosed albino Sprague-Dawley rat measured at 0.5 hrs; type: organism-based; details: in vivo
Method in brief: (§1)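 Male albino Sprague-Dawley rats were dosed ip or orally. […] Protective index = TD50/ED50, the ED50 taken from maximal electroshock by the same route.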

Mus musculus [2] = assay: Anticonvulsant activity in ip dosed albino Carworth Farms No. 1 mouse measured at 0.5 hrs by 6Hz (32 mA) psychomotor seizure test; type: functional; details: Carworth Farms No. 1, ip
Method in brief: (§2)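 Screened under the NIH anticonvulsant program in male albino Carworth Farms No. 1 mice (ip) and male albino Sprague-Dawley rats (ip or oral). Protection tested by maximal electroshock or 6 Hz (32 mA) psychomotor stimulation.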

Rattus norvegicus [3] = assay: Anticonvulsant activity in po dosed albino Sprague-Dawley rat measured at 5 hrs by maximal electroshock seizure test; type: functional; method in brief: as §2
Mus musculus [4] = assay: Anticonvulsant activity in ip dosed albino Carworth Farms No. 1 mouse measured at 1 hr by maximal electroshock seizure test; type: functional; details: Carworth Farms No. 1, ip; method in brief: as §2
Mus musculus [5] = assay: Anticonvulsant activity in ip dosed albino Carworth Farms No. 1 mouse measured at 0.25 hrs by maximal electroshock seizure test; type: functional; details: Carworth Farms No. 1, ip; method in brief: as §2
[6] = Protective index, ratio of TD50 for neurotoxicity in ip dosed albino Carworth Farms No. 1 mouse to ED50 for anticonvulsant activity in ip dosed MES albino Carworth Farms No. 1 mouse model; type: toxicity, organism-based; details: in vivo, read-out: Ratio TD50/ED50
Method in brief: (§3)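 Male albino Carworth Farms No. 1 mice were dosed ip. Protective index = TD50/ED50, the ED50 taken from the ip maximal electroshock test.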

Rattus norvegicus [7] = species: Rattus norvegicus; assay: Frequency-dependent inhibition of voltage-gated sodium channel in rat embryonic cortical neurons assessed as current amplitude at 10 uM measured at holding potential of -80 mV by whole cell patch-clamp electrophysiology
Method in brief: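 E19 rat cortical neurons cultured 7–10 days were recorded by whole-cell voltage clamp at room temperature. Compound was at 10 μM versus 0.1% DMSO. A pulse train was applied, and available current was taken as peak current at pulse N divided by peak at pulse 1.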

[8] = Behavioural toxicity in po dosed albino Sprague-Dawley rat measured at 0.25 - 4 hrs; type: organism-based; details: in vivo; method in brief: as §1
Rattus norvegicus [9] = assay: Anticonvulsant activity in po dosed albino Sprague-Dawley rat measured at 0.25 - 4.0 hrs by maximal electroshock seizure test; type: functional
Method in brief: (§4)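 Screened under the NIH Anticonvulsant Screening Program in male rodents, with mice and rats dosed ip and rats also dosed po. Maximal electroshock (MES) and 6 Hz (32 mA) psychomotor seizure tests were run.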

Mus musculus [10] = assay: Anticonvulsant activity in ip dosed albino Carworth Farms No. 1 mouse measured at 0.25-0.5 hrs by 6Hz (32 mA) psychomotor seizure test; type: functional; details: Carworth Farms No. 1, ip; method in brief: as §4
Rattus norvegicus [11] = assay: Anticonvulsant activity in ip dosed albino Sprague-Dawley rat by maximal electroshock seizure test; type: functional; method in brief: as §4
[12] = Behavioural toxicity in po dosed albino Sprague-Dawley rat; details: in vivo
Rattus norvegicus [13] = assay: Anticonvulsant activity in po dosed albino Sprague-Dawley rat by maximal electroshock seizure test; type: functional; method in brief: as §4
Rattus norvegicus [14] = species: Rattus norvegicus; assay: Inhibition of voltage-gated sodium channel in rat embryonic cortical neurons assessed as decrease in fraction of current available at 10 uM measured at -50 mV by whole cell patch-clamp electrophysiology
Method in brief: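 Embryonic cortical neurons were treated with 10 μM compound or 0.1% DMSO, whole-cell voltage clamp at room temperature. Slow inactivation was assessed at −50 mV, with the fraction inactivated taken as 1 minus the normalized INa. Student's t-test; 5–8 cells per condition.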

[15] = (§5) Neurotoxicity in ip dosed albino Carworth Farms No. 1 mouse measured at 0.5 hrs by rotarod test; type: toxicity, organism-based; details: Carworth Farms No. 1, mouse, in vivo; method in brief: as §3
Rattus norvegicus [16] = species: Rattus norvegicus; assay: Effect on steady state fast-inactivation of voltage-gated sodium channel in rat embryonic cortical neurons at 10 uM by whole cell patch-clamp electrophysiology
Method in brief: (§6)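 Rat embryonic day 19 cortical neurons, cultured 7–10 days, were whole-cell voltage-clamped at room temperature with 1–2 MΩ electrodes, with compound at 10 μM and 0.1% DMSO as control. Fast inactivation: 500 ms prepulses, then a test pulse. Activation: conductance G = I/(Vm − Vrev). V1/2 and k came from Boltzmann fits to individual cells, averaged (mean ± SEM), 5–7 cells per condition.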

Mus musculus [17] = assay: Anticonvulsant activity in ip dosed albino Carworth Farms No. 1 mouse measured at 0.5 - 2.0 hrs by maximal electroshock seizure test; type: functional; details: Carworth Farms No. 1, ip; method in brief: as §2
Rattus norvegicus [18] = species: Rattus norvegicus; assay: Effect on steady state activation of voltage-gated sodium channel in rat embryonic cortical neurons at 10 uM by whole cell patch-clamp electrophysiology; method in brief: as §6
[19] = Behavioural toxicity in ip dosed albino Sprague-Dawley rat measured at 0.5 hrs; type: organism-based; details: in vivo
[20] = Protective index, ratio of TD50 for behavioural toxicity in po dosed albino Sprague-Dawley rat to ED50 for anticonvulsant activity in po dosed MES albino Sprague-Dawley rat model; type: organism-based; details: in vivo, read-out: Ratio TD50/ED50
Method in brief: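 Male albino Sprague-Dawley rats were dosed ip or orally. Protective index = TD50/ED50, the ED50 taken from maximal electroshock by the same route.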

[21] = Neurotoxicity in ip dosed albino Carworth Farms No. 1 mouse measured at 0.25 hrs by rotarod test; type: toxicity, organism-based; details: in vivo
Mus musculus [22] = assay: Anticonvulsant activity in ip dosed albino Carworth Farms No. 1 mouse measured at 0.25 hrs by 6Hz (32 mA) psychomotor seizure test; type: functional; details: Carworth Farms No. 1, ip; method in brief: as §2
Mus musculus [23] = assay: Anticonvulsant activity in ip dosed albino Carworth Farms No. 1 mouse measured at 0.5 hrs by maximal electroshock seizure test; type: functional; details: Carworth Farms No. 1, ip; method in brief: as §2
Rattus norvegicus [24] = assay: Anticonvulsant activity in po dosed albino Sprague-Dawley rat measured at 1 hr by maximal electroshock seizure test; type: functional; method in brief: as §2
Rattus norvegicus [25] = assay: Anticonvulsant activity in ip dosed albino Sprague-Dawley rat measured at 0.5 hrs by maximal electroshock seizure test; type: functional; method in brief: as §4
Rattus norvegicus [26] = species: Rattus norvegicus; assay: Inhibition of voltage-gated sodium channel in rat embryonic cortical neurons assessed as transition of channels to slow-inactivated state at 10 uM measured at -50 mV by whole cell patch-clamp electrophysiology
Method in brief: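 E19 rat cortical neurons cultured 7–10 days were recorded by whole-cell voltage clamp at room temperature, with electrodes of 1–2 MΩ. Compound was at 10 μM versus 0.1% DMSO control. Slow inactivation at −50 mV was calculated as 1 minus normalized peak INa, from 5–8 cells per condition.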

[27] = Protective index, ratio of TD50 for behavioural toxicity in ip dosed albino Sprague-Dawley rat to ED50 for anticonvulsant activity in ip dosed MES albino Sprague-Dawley rat model; type: organism-based; details: in vivo, read-out: Ratio TD50/ED50; method in brief: as §1
Rattus norvegicus [28] = assay: Anticonvulsant activity in ip dosed albino Sprague-Dawley rat measured at 0.25 hrs by maximal electroshock seizure test; type: functional; method in brief: as §2
Rattus norvegicus [29] = species: Rattus norvegicus; assay: Inhibition of voltage-gated sodium channel in rat embryonic cortical neurons assessed as half-maximal voltage for steady state activation at 10 uM by whole cell patch-clamp electrophysiology (reference value: -27.1 +/- 1.3 mV); method in brief: as §6
[30] = Behavioural toxicity in ip dosed albino Sprague-Dawley rat measured at 1 hr; type: organism-based; details: in vivo; method in brief: as §1
Rattus norvegicus [31] = assay: Anticonvulsant activity in po dosed albino Sprague-Dawley rat measured at 0.25 - 1 hr by maximal electroshock seizure test; type: functional; method in brief: as §2
Mus musculus [32] = assay: Anticonvulsant activity in ip dosed albino Carworth Farms No. 1 mouse by maximal electroshock seizure test; type: functional; details: Carworth Farms No. 1, ip; method in brief: as §4
Rattus norvegicus [33] = assay: Anticonvulsant activity in po dosed albino Sprague-Dawley rat measured at 0.5 - 4 hrs by maximal electroshock seizure test; type: functional; method in brief: as §2
Mus musculus [34] = assay: as §5; type: toxicity, organism-based; details: mouse, in vivo, 0.5 h; method in brief: as §3
Rattus norvegicus [35] = assay: Anticonvulsant activity in po dosed albino Sprague-Dawley rat measured at 0.5 hrs by maximal electroshock seizure test; type: functional; method in brief: as §2
[36] = Behavioural toxicity in ip dosed albino Sprague-Dawley rat measured at 0.25 hrs; type: organism-based; details: in vivo; method in brief: as §1

COC[C@@H](NC(C)=O)C(=O)NCc1ccccc1 [LACOSAMIDE]
TD50 at 0.5 h [1]: > 500 mg/kg
ED50 (Mus musculus [2]): 10 mg/kg

CCC1(c2ccccc2)C(=O)NC(=O)NC1=O [PHENOBARBITAL]
ED50 (Rattus norvegicus [3]): 9.1 mg/kg
ED50 (Mus musculus [4]): 22 mg/kg

CCCC(CCC)C(=O)O [VALPROIC ACID]
ED50 (Mus musculus [5]): 270 mg/kg

COC[C@@H](NC(C)=O)C(=O)NCc1ccc(Oc2cccc(F)c2)cc1
selectivity ratio [6]: 4.2
inhibition (Rattus norvegicus [7]): inactive
TD50 [8]: > 10 mg/kg
ED50 (Rattus norvegicus [9]): < 10 mg/kg
ED50 (Mus musculus [10]): 10 mg/kg
ED50 (Mus musculus [5]): 5.5 mg/kg

O=C1NC(=O)C(c2ccccc2)(c2ccccc2)N1 [PHENYTOIN]
ED50 (Rattus norvegicus [11]): 2.4 mg/kg
TD50 [12]: > 1000 mg/kg
ED50 (Rattus norvegicus [13]): 28 mg/kg

COC[C@@H](NC(C)=O)C(=O)NCc1ccc(Oc2ccccc2)cc1
inhibition (Rattus norvegicus [14]): Active
TD50 at 0.5 h [15]: < 100 mg/kg
Activity (Rattus norvegicus [16]): inactive
inhibition (Rattus norvegicus [7]): inactive
ED50 (Mus musculus [17]): < 30 mg/kg
Activity (Rattus norvegicus [18]): inactive
ED50 (Mus musculus [2]): < 30 mg/kg

COC[C@@H](NC(C)=O)C(=O)NCc1ccc(Oc2cccc(Cl)c2)cc1
TD50 at 0.5 h [19]: 49 mg/kg
selectivity ratio [6]: 5
inhibition (Rattus norvegicus [7]): inactive
selectivity ratio [20]: 18
TD50 at 0.25 h [21]: 47 mg/kg
ED50 (Mus musculus [22]): 20 mg/kg
ED50 (Mus musculus [23]): 9.4 mg/kg
ED50 (Rattus norvegicus [24]): 12 mg/kg
ED50 (Rattus norvegicus [25]): 5.9 mg/kg
TD50 at 0.5 h [1]: 210 mg/kg
inhibition (Rattus norvegicus [26]): Active
selectivity ratio [27]: 8.3

COC[C@@H](NC(C)=O)C(=O)NCc1ccc(Oc2cccc(OC)c2)cc1
ED50 (Rattus norvegicus [28]): 15 mg/kg
selectivity ratio [6]: 6.5
inhibition (Rattus norvegicus [7]): inactive
TD50 at 0.25 h [21]: 85 mg/kg
V1/2 (Rattus norvegicus [29]): -36.8 mV
TD50 at 1 h [30]: 120 mg/kg
TD50 [8]: > 30 mg/kg
selectivity ratio [27]: 8
ED50 (Mus musculus [2]): < 100 mg/kg
ED50 (Mus musculus [5]): 13 mg/kg
ED50 (Rattus norvegicus [31]): 30 mg/kg

C[C@H](NCc1ccc(OCc2cccc(F)c2)cc1)C(N)=O [SAFINAMIDE]
ED50 (Mus musculus [32]): 4.1 mg/kg
ED50 (Rattus norvegicus [13]): 12 mg/kg

COC[C@@H](NC(C)=O)C(=O)NCc1ccc(Oc2cccc(C(F)(F)F)c2)cc1
ED50 (Rattus norvegicus [33]): < 30 mg/kg
TD50 (Mus musculus [34]): > 100 mg/kg
inhibition (Rattus norvegicus [7]): inactive
V1/2 (Rattus norvegicus [29]): -35.6 mV
ED50 (Mus musculus [23]): 10 mg/kg
TD50 [8]: > 30 mg/kg
ED50 (Mus musculus [2]): < 100 mg/kg

COC[C@@H](NC(C)=O)C(=O)NCc1ccc(Oc2cccc(C)c2)cc1
ED50 (Rattus norvegicus [28]): 12 mg/kg
selectivity ratio [6]: 4.6
inhibition (Rattus norvegicus [7]): inactive
ED50 (Rattus norvegicus [35]): < 30 mg/kg
TD50 at 0.25 h [21]: 65 mg/kg
TD50 [8]: > 30 mg/kg
TD50 at 0.25 h [36]: 140 mg/kg
selectivity ratio [27]: 12
ED50 (Mus musculus [2]): 100 mg/kg
ED50 (Mus musculus [5]): 14 mg/kg
